{
  "source": "ChEMBL document CHEMBL1821649",
  "about": "“Synthesis, characterization of some benzazoles bearing pyridine moiety: search for novel anticancer agents” (2011)",
  "test_system": "UO-31",
  "test": "Antitumor activity against human UO31 cells at 10^-5 M after 48 hrs by SRB assay",
  "type": "functional",
  "conditions": "UO-31, 48 h, read-out: GI",
  "procedure,_shortened": "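Single-dose screen following the National Cancer Institute Drug Evaluation Branch protocol, run on the NCI panel of 60 human tumour cell lines covering nine cancer types. Percent growth of treated cells was recorded and reported as percentage growth inhibition (GI%). Compounds meeting preset inhibition thresholds advanced to a five-dose, 10-fold dilution series.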",
  "data": [
    {"smiles": "Cc1cc2nc(-c3c(N)ncc(C#N)c3-c3ccc(O)cc3)[nH]c2cc1C", "values": [
      {"measurement": "inhibition of growth at 10 µM", "result": 33.4, "unit": "%"}
    ]}
  ]
}
